Test results as given in ChEMBL document CHEMBL3826895, “Pterin-sulfa conjugates as dihydropteroate synthase inhibitors and antibacterial agents” (Bioorg Med Chem Lett, 2016).
Converted amounts (≈) assume the structure as drawn.

Assays:
Dihydropteroate synthase [1] = molecular target: T1, Dihydropteroate synthase (Bacillus anthracis, UniProt Q81VW8); experiment: Inhibition of fluorescein-labeled probe binding to Bacillus anthracis N-terminal His-tagged DHPS incubated for 1 hr by fluorescence polarization assay
T1 sequence (Q81VW8 whole entry): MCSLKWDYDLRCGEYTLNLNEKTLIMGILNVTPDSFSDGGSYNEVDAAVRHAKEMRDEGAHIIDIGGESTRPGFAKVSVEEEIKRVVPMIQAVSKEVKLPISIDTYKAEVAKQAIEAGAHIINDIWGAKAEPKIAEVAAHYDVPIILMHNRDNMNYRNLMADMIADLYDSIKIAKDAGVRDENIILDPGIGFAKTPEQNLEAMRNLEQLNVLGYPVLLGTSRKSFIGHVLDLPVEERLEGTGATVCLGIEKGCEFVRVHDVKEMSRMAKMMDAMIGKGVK
How it was run: (§1)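 Competition binding of test compounds against a probe on B. anthracis DHPS, read by fluorescence polarization as displacement of the probe; run without added pyrophosphate or with 2 mM sodium pyrophosphate, the DHPS reaction byproduct, to confirm site-specific binding; IC50 values derived from probe displacement.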

Dihydropteroate synthase [2] = molecular target: T1, Dihydropteroate synthase; experiment: Inhibition of fluorescein-labeled probe binding to Bacillus anthracis N-terminal His-tagged DHPS incubated for 1 hr in presence of sodium pyrophosphate by fluorescence polarization assay; how it was run: as §1
Escherichia coli [3] = experiment: Antibacterial activity against Escherichia coli K-12 in M9 minimal media by turbidometric method; format: functional
Escherichia coli [4] = experiment: Antibacterial activity against Escherichia coli K-12 in M9 minimal media in presence of folate precursor PABA by turbidometric method; format: functional
Escherichia coli [5] = experiment: Antibacterial activity against Escherichia coli K-12 in M9 minimal media in presence of methionine by turbidometric method; format: functional

Row | Compound | IC50 (Dihydropteroate synthase [1]) | IC50 (Dihydropteroate synthase [2]) | MIC (Escherichia coli [3]) | MIC (Escherichia coli [4]) | MIC (Escherichia coli [5])
1 | Cc1cc(NS(=O)(=O)c2ccc(NCc3cnc4nc(N)[nH]c(=O)c4n3)cc2)no1 | 20.6 µM | 3.4 µM | 10.9 µM (≈ 4.67 µg/mL) | 467 µM | 29 µM
2 | CC(=O)NS(=O)(=O)c1ccc(NCc2cnc3nc(N)[nH]c(=O)c3n2)cc1 | 18.6 µM | 17.1 µM | 136 µM (≈ 53 µg/mL) | > 514 µM | > 200 µM
3 | CC(=O)Nc1nc2ncc(CNc3ccc(S(=O)(=O)Nc4ccccn4)cc3)nc2c(=O)[nH]1 |  |  | 2.7 µM (≈ 1.26 µg/mL) | 669 µM | 6.3 µM
4 | CC(=O)Nc1nc2ncc(CNc3ccc(S(=O)(=O)c4ccc(N)cc4)cc3)nc2c(=O)[nH]1 |  |  | 25 µM (≈ 11.6 µg/mL) | > 934 µM | 50 µM
5 | COc1ncnc(NS(=O)(=O)c2ccc(NCc3cnc4nc(N)[nH]c(=O)c4n3)cc2)c1OC | 15.2 µM | 11.5 µM | 34.3 µM (≈ 16.7 µg/mL) | > 412 µM | 172 µM
6 | CC(=O)Nc1nc2ncc(CNc3ccc(S(=O)(=O)Nc4cc(C)on4)cc3)nc2c(=O)[nH]1 |  |  | 0.8 µM (≈ 0.376 µg/mL) | 263 µM | 1.5 µM
7 | CC(=O)Nc1nc2ncc(CNc3ccc(S(=O)(=O)Nc4ncccn4)cc3)nc2c(=O)[nH]1 |  |  | 1.6 µM (≈ 0.748 µg/mL) | 666 µM | 6.2 µM
8 | O=C(N[C@H](CO)[C@H](O)c1ccc([N+](=O)[O-])cc1)C(Cl)Cl [CHLORAMPHENICOL] |  |  | 8.5 µM (≈ 2.75 µg/mL) | 9.7 µM | 9.7 µM
9 | COc1cc(NS(=O)(=O)c2ccc(NCc3cnc4nc(NC(C)=O)[nH]c(=O)c4n3)cc2)nc(OC)n1 |  |  | 1.6 µM (≈ 0.844 µg/mL) | 537 µM | 3.4 µM
10 | Cc1noc(NS(=O)(=O)c2ccc(NCc3cnc4nc(N)[nH]c(=O)c4n3)cc2)c1C | 22.5 µM | 8.1 µM | 28.3 µM (≈ 12.5 µg/mL) | > 412 µM | 47 µM
11 | COc1cc(NS(=O)(=O)c2ccc(NCc3cnc4nc(N)[nH]c(=O)c4n3)cc2)nc(OC)n1 | 26.8 µM | 1.9 µM | 17.2 µM (≈ 8.35 µg/mL) | > 412 µM | 86 µM
12 | CC1(C)S[C@@H]2[C@H](NC(=O)[C@H](N)c3ccccc3)C(=O)N2[C@H]1C(=O)O [AMPICILLIN] |  |  | 1.58 µM (≈ 0.552 µg/mL) | 2 µM | 2.1 µM
13 | COc1cc(Cc2cnc(N)nc2N)cc(OC)c1OC [TRIMETHOPRIM] |  |  | 1.7 µM (≈ 0.494 µg/mL) | 1.4 µM | 0.7 µM
14 | CC(=O)Nc1nc2ncc(CNc3ccc(S(=O)(=O)NC(C)=O)cc3)nc2c(=O)[nH]1 |  |  | 22 µM (≈ 9.49 µg/mL) | > 934 µM | 58 µM
15 | Nc1nc2ncc(CNc3ccc(S(=O)(=O)Nc4ccccn4)cc3)nc2c(=O)[nH]1 | > 62.5 µM | 2.5 µM | 29.5 µM (≈ 12.5 µg/mL) | > 471 µM | 98 µM
16 | COc1ncnc(NS(=O)(=O)c2ccc(NCc3cnc4nc(NC(C)=O)[nH]c(=O)c4n3)cc2)c1OC |  |  | 3.8 µM (≈ 2 µg/mL) | > 644 µM | 10.1 µM
17 | Nc1nc2ncc(CNc3ccc(S(=O)(=O)Nc4ncccn4)cc3)nc2c(=O)[nH]1 | 19.3 µM | 9.4 µM | 17.1 µM (≈ 7.27 µg/mL) | > 470 µM | 78 µM
18 | Nc1ccc(S(=O)(=O)c2ccc(NCc3cnc4nc(N)[nH]c(=O)c4n3)cc2)cc1 | 17.8 µM | 11.3 µM | 197 µM (≈ 83.4 µg/mL) | 236 µM | 236 µM
19 | CC(=O)Nc1nc2ncc(CNc3ccc(S(=O)(=O)Nc4onc(C)c4C)cc3)nc2c(=O)[nH]1 |  |  | 1.5 µM (≈ 0.727 µg/mL) | 249 µM | 5.9 µM
